Source: ChEMBL document CHEMBL1155292, “Synthesis, analgesic and anti-inflammatory activities evaluation of some bi-, tri- and tetracyclic condensed pyrimidines” (Eur J Med Chem, 2009)

Assays:
Rattus norvegicus [1] = assay: Antiinflammatory activity in albino rat assessed as inhibition of carrageenan-induced paw edema at 0.029 mmol/kg, po after 4 hrs relative to indomethacin; assay type: functional
Procedure, shortened: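 Rat carrageenan paw edema: oral 0.029 mmol/kg in saline/Tween 80, 1 h before subplantar 0.1 ml 1% carrageenan into the right hind paw; six rats per group. Potency is % inhibition of the test compound divided by % inhibition of indomethacin at 4 h.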

Rattus norvegicus [2] = assay: Gastrointestinal toxicity in albino rat assessed as ulcerogenic index at 0.029 mmol/kg, po after 5 hrs; assay type: organism-based; conditions: in vivo
Procedure, shortened: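 Adult albino rats of either sex (120–150 g), 6 per group, got the test compounds orally by stomach tube as a suspension in saline with a few drops of tween 80. They were the same rats used in the carrageenan paw-edema test. Stomachs were then opened along the great curvature and examined for lesions or bleeding. Ulceration was recorded as the number of rats with ulcers out of 6.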

Rattus norvegicus [3] = assay: Antiinflammatory activity in albino rat assessed as inhibition of carrageenan-induced paw edema at 0.029 mmol/kg, po after 3 hrs relative to control; assay type: functional
Procedure, shortened: (§1)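 Adult albino rats of either sex, 120–150 g, six per group. Compounds at 0.029 mmol/kg suspended in saline with a few drops of Tween 80 and given by oral stomach tube. After 1 h, 0.1 ml of freshly prepared 1% carrageenan in saline injected subplantar into the right hind paw. Paw thickness measured at 1–4 h; % edema inhibition versus control; mean ± SEM; ANOVA.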

Rattus norvegicus [4] = assay: Antiinflammatory activity in albino rat assessed as inhibition of carrageenan-induced paw edema at 0.029 mmol/kg, po after 4 hrs relative to control; assay type: functional; procedure, shortened: as §1
Rattus norvegicus [5] = assay: Antiinflammatory activity in albino rat assessed as inhibition of carrageenan-induced paw edema at 0.029 mmol/kg, po after 2 hrs relative to control; assay type: functional; procedure, shortened: as §1
Rattus norvegicus [6] = assay: Antiinflammatory activity in albino rat assessed as inhibition of carrageenan-induced paw edema at 0.029 mmol/kg, po after 1 hr relative to control; assay type: functional; procedure, shortened: as §1
Mus musculus [7] = assay: Analgesic activity in albino mouse assessed as decrease in acetic acid-induced writhing at 8.45 mg/kg, po administered 1 hr prior to acetic acid challenge relative to control; assay type: functional
Procedure, shortened: (§2)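 Albino mice of either sex, 18–22 g, six per group. Test agents suspended in saline with a few drops of Tween 80 and given by oral stomach tube; controls handled identically without drug. After 1 h, 0.3 ml of 1% acetic acid ip. Writhing contractions counted for 30 min, starting 5 min after injection. % protection versus control mean; mean ± SEM; one-way ANOVA with post hoc test.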

Mus musculus [8] = assay: Analgesic activity in albino mouse assessed as decrease in acetic acid-induced writhing at 10.45 mg/kg, po administered 1 hr prior to acetic acid challenge relative to control; assay type: functional; procedure, shortened: as §2
Mus musculus [9] = assay: Analgesic activity in albino mouse assessed as decrease in acetic acid-induced writhing at 8.94 mg/kg, po administered 1 hr prior to acetic acid challenge relative to control; assay type: functional; procedure, shortened: as §2
Mus musculus [10] = assay: Analgesic activity in albino mouse assessed as decrease in acetic acid-induced writhing at 7.63 mg/kg, po administered 1 hr prior to acetic acid challenge relative to control; assay type: functional; procedure, shortened: as §2
Mus musculus [11] = assay: Analgesic activity in albino mouse assessed as decrease in acetic acid-induced writhing at 8.59 mg/kg, po administered 1 hr prior to acetic acid challenge relative to control; assay type: functional; procedure, shortened: as §2
Mus musculus [12] = assay: Analgesic activity in albino mouse assessed as decrease in acetic acid-induced writhing at 4 mg/kg, po administered 1 hr prior to acetic acid challenge; assay type: functional; procedure, shortened: as §2
Mus musculus [13] = assay: Analgesic activity in albino mouse assessed as decrease in acetic acid-induced writhing at 0.8 mg/kg, po administered 1 hr prior to acetic acid challenge; assay type: functional; procedure, shortened: as §2
Mus musculus [14] = assay: Analgesic activity in albino mouse assessed as decrease in acetic acid-induced writhing at 0.4 mg/kg, po administered 1 hr prior to acetic acid challenge; assay type: functional; procedure, shortened: as §2
Mus musculus [15] = assay: Analgesic activity in albino mouse assessed as decrease in acetic acid-induced writhing at 8.68 mg/kg, po administered 1 hr prior to acetic acid challenge relative to control; assay type: functional; procedure, shortened: as §2
Mus musculus [16] = assay: Analgesic activity in albino mouse assessed as decrease in acetic acid-induced writhing at 8 mg/kg, po administered 1 hr prior to acetic acid challenge; assay type: functional; procedure, shortened: as §2
Mus musculus [17] = assay: Analgesic activity in albino mouse assessed as decrease in acetic acid-induced writhing at 2 mg/kg, po administered 1 hr prior to acetic acid challenge; assay type: functional; procedure, shortened: as §2
Mus musculus [18] = assay: Analgesic activity in po dosed albino mouse assessed as decrease in acetic acid-induced writhing administered 1 hr prior to acetic acid challenge; assay type: functional, organism-based; procedure, shortened: as §2
Mus musculus [19] = assay: Analgesic activity in albino mouse assessed as decrease in acetic acid-induced writhing at 1 mg/kg, po administered 1 hr prior to acetic acid challenge; assay type: functional; procedure, shortened: as §2
Mus musculus [20] = assay: Analgesic activity in albino mouse assessed as decrease in acetic acid-induced writhing at 11.75 mg/kg, po administered 1 hr prior to acetic acid challenge relative to control; assay type: functional; procedure, shortened: as §2
Mus musculus [21] = assay: Analgesic activity in albino mouse assessed as decrease in acetic acid-induced writhing at 11.49 mg/kg, po administered 1 hr prior to acetic acid challenge relative to control; assay type: functional; procedure, shortened: as §2
Mus musculus [22] = assay: Analgesic activity in albino mouse assessed as decrease in acetic acid-induced writhing at 9 mg/kg, po administered 1 hr prior to acetic acid challenge relative to control; assay type: functional; procedure, shortened: as §2

| SMILES | relative potency at 29 µmol/kg (Rattus norvegicus [1]) | UI (Rattus norvegicus [2]) | inhibition in vivo at 29 µmol/kg (Rattus norvegicus [3]) [%] | inhibition in vivo at 29 µmol/kg (Rattus norvegicus [4]) [%] | inhibition in vivo at 29 µmol/kg (Rattus norvegicus [5]) [%] | inhibition in vivo at 29 µmol/kg (Rattus norvegicus [6]) [%] | other results |
| --- | --- | --- | --- | --- | --- | --- | --- |
| CCCn1cnc2c(c1=N)C1CCCN1C(=S)N2CC (stereo unspecified) | 0.24 | Non-toxic | 9.37 | 6.82 | 15.7 | 13.5 | inhibition in vivo at 8.45 mg/kg (Mus musculus [7]): 77.2% |
| O=C1NC(c2ccccc2)NC2=C1C1CCCN1C(=O)N2c1ccccc1 (stereo unspecified) | 0.38 | – | 11.5 | 10.6 | 12.4 | 4.47 | inhibition in vivo at 10.45 mg/kg (Mus musculus [8]): 77.7% |
| CCCC/N=c1/c(C#N)c2n(c(=O)n1-c1ccccc1)CCC2 | 0.81 | Non-toxic | 19.4 | 22.4 | 24 | 11.2 | inhibition in vivo at 8.94 mg/kg (Mus musculus [9]): 88.7% |
| CCN1C(=S)N2CCCC2c2c1ncn(C)c2=N (stereo unspecified) | 0.36 | Non-toxic | 11.5 | 9.93 | 14.1 | 11.2 | inhibition in vivo at 7.63 mg/kg (Mus musculus [10]): 97.6% |
| N#Cc1c2n(c(=O)n(-c3ccccc3)/c1=N\CCO)CCC2 | 1 | Non-toxic | 25.9 | 27.3 | 22.3 | 5.6 | inhibition in vivo at 8.59 mg/kg (Mus musculus [11]): 87.8% |
| N#CC1=C(NCCN)N(c2ccccc2)C(=O)N2CCCC12 (stereo unspecified) | 0.61 | – | 25.9 | 16.9 | 27.3 | 15.7 | inhibition in vivo at 4 mg/kg (Mus musculus [12]): 96%; inhibition in vivo at 0.8 mg/kg (Mus musculus [13]): 81.3%; inhibition in vivo at 0.4 mg/kg (Mus musculus [14]): 49.4%; inhibition in vivo at 8.68 mg/kg (Mus musculus [15]): 96.3%; inhibition in vivo at 8 mg/kg (Mus musculus [16]): 96.4%; inhibition in vivo at 2 mg/kg (Mus musculus [17]): 94.4%; IC50 (Mus musculus [18]): 0.402 mg/kg; inhibition in vivo at 1 mg/kg (Mus musculus [19]): 90.6% |
| O=C1NC(c2ccc([N+](=O)[O-])cc2)NC2=C1C1CCCN1C(=O)N2c1ccccc1 (stereo unspecified) | 0.7 | – | 14.4 | 19.2 | 14.1 | 1.1 | inhibition in vivo at 11.75 mg/kg (Mus musculus [20]): 94.6% |
| N#Cc1c2n(c(=O)n(-c3ccccc3)/c1=N/c1cccc(C(F)(F)F)c1)CCC2 | 0.34 | – | 8.63 | 9.31 | 7.44 | 8.97 | inhibition in vivo at 11.49 mg/kg (Mus musculus [21]): 63.8% |
| CCO/C=N/C1=C(C#N)C2CCCN2C(=O)N1c1ccccc1 (stereo unspecified) | 0.18 | Non-toxic | 5.78 | 4.96 | 9.12 | 22.4 | inhibition in vivo at 9 mg/kg (Mus musculus [22]): 69.8% |
